Test results taken from article PMC8269116 (Journal of psychopharmacology (Oxford, England), 2019).
Values joined by “and” are separate entries in the source; they are usually repeats but may differ in a detail not shown here. Identical values can stand only once. Like-named read-outs stand apart in the source and are kept apart here.

Key:
human TAAR1 = biological target: T1, human TAAR1 (Homo sapiens, UniProt Q96RJ0); experiment: Human TAAR1 activation, cAMP assay in HEK 293 cells; type: cell-based
T1 sequence (Q96RJ0 1-339): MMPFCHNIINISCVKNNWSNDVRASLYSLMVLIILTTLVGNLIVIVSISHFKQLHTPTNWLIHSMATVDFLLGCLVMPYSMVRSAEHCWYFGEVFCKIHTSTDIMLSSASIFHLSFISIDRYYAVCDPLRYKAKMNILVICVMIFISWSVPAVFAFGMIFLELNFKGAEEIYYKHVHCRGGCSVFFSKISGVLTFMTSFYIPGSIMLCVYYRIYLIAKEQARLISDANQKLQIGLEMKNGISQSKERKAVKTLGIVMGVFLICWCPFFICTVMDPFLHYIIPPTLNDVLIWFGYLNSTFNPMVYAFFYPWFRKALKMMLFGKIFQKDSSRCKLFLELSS
In short: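 Recombinant HEK 293 cells expressing human TAAR1 were pelleted, resuspended, seeded at 80,000/well and incubated 20 h at 37 °C. After a PBS wash, the cells were preincubated 60 min at 37 °C in KRB with 1 mM IBMX. Test compound (300 pM–30 μM, duplicate), β-phenylethylamine (maximal response) or basal control was added for 40 min at 37 °C. Cells were lysed 120 min at RT with Ru-cAMP Alexa700 anti-cAMP antibody mix, and fluorescence was read against a per-plate cAMP standard curve (0.13 nM–10 μM).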

5-HT1A receptor = biological target: T2, 5-HT1A receptor (Homo sapiens, UniProt P08908); experiment: Radioligand binding, [3H]8-hydroxy-2-
T2 sequence (P08908 1-422): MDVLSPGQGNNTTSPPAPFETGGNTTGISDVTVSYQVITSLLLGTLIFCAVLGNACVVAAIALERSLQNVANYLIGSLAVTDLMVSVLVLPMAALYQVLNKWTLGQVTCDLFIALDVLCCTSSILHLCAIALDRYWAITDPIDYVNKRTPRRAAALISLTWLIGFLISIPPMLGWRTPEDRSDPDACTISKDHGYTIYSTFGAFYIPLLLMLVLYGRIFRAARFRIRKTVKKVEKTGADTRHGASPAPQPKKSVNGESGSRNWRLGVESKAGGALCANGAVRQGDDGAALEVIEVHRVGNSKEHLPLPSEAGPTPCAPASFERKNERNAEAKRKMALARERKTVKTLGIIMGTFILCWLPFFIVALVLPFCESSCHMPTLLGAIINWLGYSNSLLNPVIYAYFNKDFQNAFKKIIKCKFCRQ

DAT [1] = biological target: T3, DAT (Homo sapiens, UniProt Q01959); experiment: Radioligand binding, [3H]WIN35,428 displacement
[2] = biological target: human 5-HT transporter (SERT) (Homo sapiens, UniProt P31645); experiment: [3H]5-HT uptake inhibition in HEK 293 cells overexpressing human SERT; type: cell-based
rat TAAR1 = rat TAAR1 (Rattus norvegicus, UniProt Q923Y9); experiment: Radioligand binding, [3H]RO5166017 displacement
[3] = biological target: T4, α1 adrenergic receptor (α1A) (Homo sapiens, UniProt P35348); experiment: Radioligand binding, [3H]prazosin displacement
T4 sequence (P35348 1-466): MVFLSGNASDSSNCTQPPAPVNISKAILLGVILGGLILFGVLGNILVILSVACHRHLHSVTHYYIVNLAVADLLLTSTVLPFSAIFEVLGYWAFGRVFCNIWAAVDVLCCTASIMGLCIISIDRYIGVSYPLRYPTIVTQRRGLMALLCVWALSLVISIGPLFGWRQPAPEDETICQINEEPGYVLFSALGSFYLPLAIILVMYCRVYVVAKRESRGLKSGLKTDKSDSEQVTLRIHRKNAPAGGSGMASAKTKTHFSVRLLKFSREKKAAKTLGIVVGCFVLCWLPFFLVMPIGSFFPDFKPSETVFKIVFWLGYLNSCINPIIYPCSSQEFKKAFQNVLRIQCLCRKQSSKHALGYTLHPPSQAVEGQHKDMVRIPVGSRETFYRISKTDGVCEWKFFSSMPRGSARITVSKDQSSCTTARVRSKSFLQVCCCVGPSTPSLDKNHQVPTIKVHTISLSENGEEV

5-HT2A receptor = 5-HT2A receptor (Homo sapiens, UniProt P28223); experiment: Radioligand binding, [3H]ketanserin displacement
[4] = biological target: T5, α2 adrenergic receptor (α2A) (Homo sapiens, UniProt P08913); experiment: Radioligand binding, [3H]rauwolscine displacement
T5 sequence (P08913 1-465): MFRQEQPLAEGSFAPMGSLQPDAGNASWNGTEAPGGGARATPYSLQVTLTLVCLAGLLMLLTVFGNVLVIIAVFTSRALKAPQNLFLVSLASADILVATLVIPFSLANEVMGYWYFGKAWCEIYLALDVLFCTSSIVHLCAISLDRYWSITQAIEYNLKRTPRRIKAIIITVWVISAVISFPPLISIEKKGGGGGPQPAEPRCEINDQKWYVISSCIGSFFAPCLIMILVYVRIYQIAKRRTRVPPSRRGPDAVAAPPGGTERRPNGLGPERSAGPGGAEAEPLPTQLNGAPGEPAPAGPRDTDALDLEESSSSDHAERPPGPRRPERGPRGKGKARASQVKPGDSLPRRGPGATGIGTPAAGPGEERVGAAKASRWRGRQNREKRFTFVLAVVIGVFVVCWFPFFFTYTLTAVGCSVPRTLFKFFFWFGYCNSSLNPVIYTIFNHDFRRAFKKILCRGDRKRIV

DAT [5] = biological target: T3, DAT; experiment: [3H]dopamine uptake inhibition in HEK 293 cells overexpressing human DAT; type: cell-based; details: for DAT/SERT ratio: 1/DAT IC50 : 1/SERT IC50, mean and 95% confidence interval
5-HT2C receptor = biological target: T6, 5-HT2C receptor (Homo sapiens, UniProt P28335); experiment: biochemical; type: binding
T6 sequence (P28335 33-458): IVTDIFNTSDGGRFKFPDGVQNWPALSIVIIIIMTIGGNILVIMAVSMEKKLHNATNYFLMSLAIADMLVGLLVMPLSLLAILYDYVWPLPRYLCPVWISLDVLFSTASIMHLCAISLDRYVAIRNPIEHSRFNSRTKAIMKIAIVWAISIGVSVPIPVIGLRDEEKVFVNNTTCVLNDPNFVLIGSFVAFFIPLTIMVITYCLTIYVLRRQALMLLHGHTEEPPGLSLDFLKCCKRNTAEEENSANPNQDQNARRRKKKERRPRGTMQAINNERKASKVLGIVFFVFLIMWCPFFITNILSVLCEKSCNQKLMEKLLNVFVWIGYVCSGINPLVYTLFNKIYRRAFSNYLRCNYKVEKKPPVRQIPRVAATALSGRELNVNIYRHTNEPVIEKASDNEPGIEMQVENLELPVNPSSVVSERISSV

SERT = SERT (Homo sapiens, UniProt P31645); experiment: Radioligand binding, [3H]citalopram displacement
mouse TAAR1 = mouse TAAR1 (Mus musculus, UniProt Q923Y8); experiment: Radioligand binding, [3H]RO5166017 displacement
NET [6] = biological target: T7, NET (Homo sapiens, UniProt P23975); experiment: Radioligand binding, N-methyl-[3H]nisoxetine displacement
dopamine D2 receptors = dopamine D2 receptors (Homo sapiens, UniProt P14416); experiment: Radioligand binding, [3H]spiperone displacement
NET [7] = biological target: T7, NET; experiment: [3H]norepinephrine uptake inhibition in HEK 293 cells overexpressing human NET; type: cell-based
human 5-HT2B receptor = human 5-HT2B receptor (Homo sapiens, UniProt P41595); experiment: 5-HT2B receptor activation, FLIPR calcium assay in HEK 293 cells; type: cell-based
[8] = healthy human subjects, oral MDMA; ref Schmid et al., 2016; cited from earlier work
[9] = rat plasma, subcutaneous methylone; ref Elmore et al., 2017; cited from earlier work
[10] = after subcutaneous injection of methylone; ref Stefkova et al., 2017; cited from earlier work
[11] = ref Lopez-Arnau et al., 2013, cited from earlier work

Chain of human 5-HT transporter (SERT) (P31645 whole entry): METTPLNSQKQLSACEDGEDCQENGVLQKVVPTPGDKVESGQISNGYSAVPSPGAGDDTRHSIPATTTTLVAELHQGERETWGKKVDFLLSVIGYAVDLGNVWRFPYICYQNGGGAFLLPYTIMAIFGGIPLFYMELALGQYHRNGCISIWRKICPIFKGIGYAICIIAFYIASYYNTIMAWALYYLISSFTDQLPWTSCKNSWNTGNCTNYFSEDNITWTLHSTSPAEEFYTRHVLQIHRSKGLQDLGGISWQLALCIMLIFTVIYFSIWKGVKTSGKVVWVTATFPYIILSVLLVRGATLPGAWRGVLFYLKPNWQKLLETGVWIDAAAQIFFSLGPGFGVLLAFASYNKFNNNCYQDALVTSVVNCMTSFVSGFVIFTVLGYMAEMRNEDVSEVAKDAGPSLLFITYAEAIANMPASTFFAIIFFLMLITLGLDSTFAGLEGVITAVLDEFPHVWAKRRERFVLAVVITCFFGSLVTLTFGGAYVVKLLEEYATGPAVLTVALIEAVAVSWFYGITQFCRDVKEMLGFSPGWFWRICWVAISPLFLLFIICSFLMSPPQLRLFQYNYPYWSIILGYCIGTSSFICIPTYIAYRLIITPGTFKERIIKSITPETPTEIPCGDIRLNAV
Chain of SERT (P31645 whole entry): as above
Chain of 5-HT2A receptor (P28223 whole entry): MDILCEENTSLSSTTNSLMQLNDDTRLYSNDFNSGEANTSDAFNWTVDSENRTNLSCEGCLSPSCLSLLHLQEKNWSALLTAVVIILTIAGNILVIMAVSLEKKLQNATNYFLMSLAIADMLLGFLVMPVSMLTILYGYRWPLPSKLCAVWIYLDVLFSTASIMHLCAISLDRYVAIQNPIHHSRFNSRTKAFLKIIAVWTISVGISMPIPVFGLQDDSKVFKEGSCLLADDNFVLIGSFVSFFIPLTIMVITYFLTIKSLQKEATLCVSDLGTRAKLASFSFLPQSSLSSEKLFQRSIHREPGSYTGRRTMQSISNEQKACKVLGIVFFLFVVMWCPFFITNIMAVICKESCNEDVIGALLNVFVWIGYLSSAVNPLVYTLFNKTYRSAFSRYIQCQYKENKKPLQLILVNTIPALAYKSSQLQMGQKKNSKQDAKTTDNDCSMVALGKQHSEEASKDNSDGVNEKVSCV
T7 sequence (P23975 whole entry): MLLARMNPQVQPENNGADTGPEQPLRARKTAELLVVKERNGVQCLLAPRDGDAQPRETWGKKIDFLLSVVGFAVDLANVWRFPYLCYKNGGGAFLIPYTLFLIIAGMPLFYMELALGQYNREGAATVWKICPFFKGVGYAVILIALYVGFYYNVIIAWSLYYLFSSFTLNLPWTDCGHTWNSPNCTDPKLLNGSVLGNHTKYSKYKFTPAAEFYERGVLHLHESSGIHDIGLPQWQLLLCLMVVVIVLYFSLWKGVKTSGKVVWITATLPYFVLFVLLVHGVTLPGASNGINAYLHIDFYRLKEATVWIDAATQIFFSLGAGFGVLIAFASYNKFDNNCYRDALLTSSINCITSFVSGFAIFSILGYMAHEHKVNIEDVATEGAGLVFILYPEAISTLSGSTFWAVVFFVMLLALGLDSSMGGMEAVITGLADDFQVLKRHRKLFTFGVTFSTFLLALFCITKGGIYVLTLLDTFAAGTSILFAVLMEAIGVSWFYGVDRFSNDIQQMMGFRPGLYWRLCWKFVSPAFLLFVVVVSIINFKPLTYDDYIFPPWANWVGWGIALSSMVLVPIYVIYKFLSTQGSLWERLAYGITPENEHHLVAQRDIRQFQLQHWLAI
Chain of dopamine D2 receptors (P14416 whole entry): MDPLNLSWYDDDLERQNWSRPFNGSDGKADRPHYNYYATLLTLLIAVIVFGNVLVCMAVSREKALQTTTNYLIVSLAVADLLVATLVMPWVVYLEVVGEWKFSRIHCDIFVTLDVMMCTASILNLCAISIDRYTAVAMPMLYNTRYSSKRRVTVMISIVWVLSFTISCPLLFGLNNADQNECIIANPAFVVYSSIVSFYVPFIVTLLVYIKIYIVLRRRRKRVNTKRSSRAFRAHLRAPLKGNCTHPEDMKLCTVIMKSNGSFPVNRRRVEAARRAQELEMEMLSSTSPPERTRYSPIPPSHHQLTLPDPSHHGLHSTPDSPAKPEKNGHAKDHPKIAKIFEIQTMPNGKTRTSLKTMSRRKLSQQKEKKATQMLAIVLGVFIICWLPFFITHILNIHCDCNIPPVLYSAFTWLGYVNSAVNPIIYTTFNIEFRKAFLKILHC
Chain of mouse TAAR1 (Q923Y8 whole entry): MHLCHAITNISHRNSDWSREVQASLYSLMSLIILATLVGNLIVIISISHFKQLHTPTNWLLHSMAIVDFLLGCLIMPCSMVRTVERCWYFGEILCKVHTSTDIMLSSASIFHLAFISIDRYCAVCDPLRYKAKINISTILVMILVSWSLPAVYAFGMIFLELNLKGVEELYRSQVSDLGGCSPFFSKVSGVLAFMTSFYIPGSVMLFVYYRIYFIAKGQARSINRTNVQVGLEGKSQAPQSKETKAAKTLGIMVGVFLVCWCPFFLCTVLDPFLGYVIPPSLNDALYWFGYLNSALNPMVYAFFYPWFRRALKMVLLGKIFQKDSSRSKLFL
T3 sequence (Q01959 whole entry): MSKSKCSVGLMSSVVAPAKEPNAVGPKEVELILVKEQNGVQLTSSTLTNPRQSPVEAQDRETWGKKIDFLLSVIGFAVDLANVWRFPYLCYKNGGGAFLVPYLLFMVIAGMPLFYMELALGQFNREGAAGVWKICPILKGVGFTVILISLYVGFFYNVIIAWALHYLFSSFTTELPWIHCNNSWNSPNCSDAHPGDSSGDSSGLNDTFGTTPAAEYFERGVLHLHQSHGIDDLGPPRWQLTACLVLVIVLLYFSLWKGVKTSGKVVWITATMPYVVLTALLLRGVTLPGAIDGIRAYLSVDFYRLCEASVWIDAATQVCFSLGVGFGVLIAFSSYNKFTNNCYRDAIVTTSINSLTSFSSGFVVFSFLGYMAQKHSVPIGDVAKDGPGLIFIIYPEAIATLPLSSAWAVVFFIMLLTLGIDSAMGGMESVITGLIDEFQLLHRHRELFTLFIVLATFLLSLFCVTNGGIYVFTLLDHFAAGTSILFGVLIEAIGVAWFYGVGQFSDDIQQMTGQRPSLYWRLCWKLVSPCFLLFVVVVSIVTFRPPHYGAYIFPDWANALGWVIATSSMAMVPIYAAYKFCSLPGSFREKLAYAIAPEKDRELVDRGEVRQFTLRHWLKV
Chain of rat TAAR1 (Q923Y9 whole entry): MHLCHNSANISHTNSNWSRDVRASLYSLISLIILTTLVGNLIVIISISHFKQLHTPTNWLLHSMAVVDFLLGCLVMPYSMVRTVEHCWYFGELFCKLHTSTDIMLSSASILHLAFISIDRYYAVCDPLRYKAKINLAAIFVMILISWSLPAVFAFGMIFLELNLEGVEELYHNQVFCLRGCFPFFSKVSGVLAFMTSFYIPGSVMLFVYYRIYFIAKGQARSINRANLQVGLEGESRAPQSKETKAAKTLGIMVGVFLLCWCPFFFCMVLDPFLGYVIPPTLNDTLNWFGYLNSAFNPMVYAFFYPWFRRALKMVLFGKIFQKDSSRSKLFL
Chain of human 5-HT2B receptor (P41595 whole entry): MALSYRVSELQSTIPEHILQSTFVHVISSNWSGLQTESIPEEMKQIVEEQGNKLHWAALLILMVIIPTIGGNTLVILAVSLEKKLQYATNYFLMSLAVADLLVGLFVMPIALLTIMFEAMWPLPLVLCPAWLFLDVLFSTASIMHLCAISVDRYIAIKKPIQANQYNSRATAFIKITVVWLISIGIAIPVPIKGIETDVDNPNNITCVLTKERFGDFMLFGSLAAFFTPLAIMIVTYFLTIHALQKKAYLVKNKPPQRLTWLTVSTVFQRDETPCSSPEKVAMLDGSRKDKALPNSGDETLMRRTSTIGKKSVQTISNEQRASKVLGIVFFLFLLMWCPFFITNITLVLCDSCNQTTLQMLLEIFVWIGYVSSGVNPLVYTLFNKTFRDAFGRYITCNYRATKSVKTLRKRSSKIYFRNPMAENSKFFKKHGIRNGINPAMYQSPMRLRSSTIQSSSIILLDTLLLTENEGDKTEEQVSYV

With `COc1cc(CC(C)N)ccc1O` (stereo not shown) [HMA, 4-hydroxy-3-methyoxyamphetamine] the EC50 (human TAAR1; read-out: human TAAR1 activation EC50) was 10.4 µM and 10 µM, the “human TAAR1 activation efficacy” value (human TAAR1; β-phenylethylamine as maximal response) was 51 ± 12% and the Ki (5-HT1A receptor; read-out: 5-HT1A Ki, mean±SD, n=3) was over 18 µM. The Ki (DAT [1]; read-out: DAT Ki, mean±SD, n=3) was over 8.5 µM, the IC50 ([2]; read-out: SERT IC50, 5-HT uptake inhibition, mean and 95% confidence interval) was 35 µM and the Ki (rat TAAR1; read-out: TAAR1rat Ki, mean±SD, n=3) was 0.15 ± 0.02 µM. For the same compound, the Ki ([3]; read-out: α1A Ki, mean±SD, n=3) was over 9.5 µM, the Ki (5-HT2A receptor; read-out: 5-HT2A Ki, mean±SD, n=3) was over 12 µM and the Ki ([4]; read-out: α2A Ki, mean±SD, n=3) was over 4.7 µM. The DAT/SERT ratio (DAT [5]) was 270 (96–830), the “maximum dopamine transporter inhibition” value (DAT [5]; partial inhibition of dopamine uptake) was 66% and the Ki (5-HT2C receptor; read-out: 5-HT2c Ki, mean±SD, n=3) was over 5.1 µM. The Ki (SERT; read-out: SERT Ki, mean±SD, n=3) was over 7.4 µM, the Ki (mouse TAAR1; read-out: TAAR1mouse Ki, mean±SD, n=3) was 0.05 ± 0.02 µM and the Ki (NET [6]; read-out: NET Ki, mean±SD, n=3) was over 8.8 µM. For the same compound, the Ki (dopamine D2 receptors; read-out: D2 Ki, mean±SD, n=3) was over 13 µM.
Compound `CC(N)Cc1ccc2c(c1)OCO2` (stereo not shown) [MDA, 3,4-methylenedioxyamphetamine, reference compound] has a Ki (5-HT1A receptor) of 9 ± 0.8 µM, a Ki (DAT [1]) of over 8.5 µM and an IC50 [2] of 4.3 µM. The IC50 (NET [7]) was 0.38 µM, the Ki (rat TAAR1) was 0.22 ± 0.03 µM and the Ki [3] was 8.8 ± 0.6 µM. It also gave a Ki (5-HT2A receptor) of 3.2 ± 0.8 µM, a Ki [4] of 2.6 ± 0.1 µM and an EC50 (human 5-HT2B receptor) of 0.2 ± 0.01 µM. For the same compound, the “5-HT2B receptor activation efficacy” value (human 5-HT2B receptor; relative to 5-HT activity defined as 100%) was 51 ± 7%, the IC50 (DAT [5]) was 17 µM and the Ki (SERT) was over 7.4 µM. The Ki (mouse TAAR1) was 0.18 ± 0.03 µM, the Ki (NET [6]) was over 8.8 µM and the “Cmax as % of the Cmax of MDMA” value [8] was 4–8%. The Ki (dopamine D2 receptors) was over 13 µM.
In the case of `CNC(C)C(=O)c1ccc2c(c1)OCO2` (stereo not shown) [Methylone, 3,4-methylenedioxymethcathinone, reference compound], the Ki (5-HT1A receptor) is given as over 17 µM, the “time at which Cmax was reached” value [9] is given as 15 min and the Ki (DAT [1]) is given as 2.3 ± 0.1 µM. The IC50 [2] was 18 µM, the IC50 (NET [7]) was 0.56 µM and the “brain vs. serum concentration, times higher” value [10] was “approximately five”. For the same compound, the “time of maximum brain and serum concentrations” value [10] was 30 min, the Ki (rat TAAR1) was over 5 µM and the Ki [3] was over 9.5 µM. For the same compound, the Tmax ([11]; 15 mg/kg oral dose) was 30 min, the Tmax ([11]; 30 mg/kg oral dose) was 60 min and the Ki (5-HT2A receptor) was over 12 µM. For the same compound, the Ki [4] was over 5 µM, the IC50 (DAT [5]) was 6.6 µM and the DAT/SERT ratio (DAT [5]) was 2.7 (1.9–3.8). The Ki (5-HT2C receptor) was over 14 µM, the Ki (SERT) was over 7.5 µM and the Ki (mouse TAAR1) was over 4.7 µM. For the same compound, the Ki (NET [6]) was over 8.7 µM and the Ki (dopamine D2 receptors) was over 13 µM.
